Source: ChEMBL document CHEMBL1124146, “Synthesis of the tumorigenic 3,4-dihydrodiol metabolites of dibenz[a,j]anthracene and 7,14-dimethyldibenz[a,j]anthracene” (1988)

Experiments:
Assay type in all cases: functional
Mus musculus [1] = species: Mus musculus; assay: Compound was tested at a dose of 400 nmol for the skin tumor initiating activity expressed as percent of mice with papillomas
In short: (§1)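 The initiator was applied topically to the shaved skin in 0.2 mL peroxide-free THF; controls received THF only. After 2 weeks, 3.4 nmol TPA in 0.2 mL acetone was given twice weekly. Papillomas were recorded weekly, with random histology. Means were compared by Student's t test.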

Mus musculus [2] = species: Mus musculus; assay: Compound was tested at a dose of 400 nmol for the skin tumor initiating activity expressed as papillomas per mouse; in short: as §1
Mus musculus [3] = species: Mus musculus; assay: Compound was tested at a dose of 100 nmol for the skin tumor initiating activity expressed as papillomas per mouse; in short: as §1
Mus musculus [4] = species: Mus musculus; assay: Compound was tested at a dose of 100 nmol for the skin tumor initiating activity expressed as percent of mice with papillomas; in short: as §1

SMILES | Activity (Mus musculus [1]) [%] | Activity (Mus musculus [2]) | Activity (Mus musculus [3]) | Activity (Mus musculus [4]) [%]
O[C@H]1[C@H]2O[C@H]2c2c(ccc3cc4ccc5ccccc5c4cc23)[C@@H]1O | 92 | 3.95 | – | –
Cc1c2ccc3c(c2c(C)c2c1ccc1ccccc12)C=C[C@H](O)[C@H]3O | 100 | 14.7 | 9.9 | 93
O[C@H]1C=Cc2c(ccc3cc4ccc5ccccc5c4cc23)[C@@H]1O | 39 | 0.65 | – | –
c1ccc2c(c1)ccc1cc3ccc4ccccc4c3cc12 [DIBENZO[A,J]ANTHRACENE] | 29 | 0.58 | – | –
Cc1c2ccc3ccccc3c2c(C)c2c1ccc1ccccc12 | 97 | 17.3 | 8.4 | 97
